# RGS4 block – RGS4 inhibitors, primary screen, cell-based, HEK293 M3R inducible RGS4, calcium flux; Fluo-4 calcium flux; stronger effect = higher value; triggered by carbachol at its EC20; B-score at 10 µM; 310,000 tested, 0.45% active; Regulator of G-protein signaling 4 (Homo sapiens), P49798;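 active = B-score, a plate-corrected calcium signal, over three deviations above library mean, with baseline fluorescence within five deviations of library mean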;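 also: RGS4 expression induced by doxycycline in cells with stable M3 receptor; B-score is computed from the integrated fluorescence ratio over baseline after carbachol; higher B-score means a larger calcium signal and so more RGS4 inhibition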
# Target sequence (P49798 whole entry, looked up): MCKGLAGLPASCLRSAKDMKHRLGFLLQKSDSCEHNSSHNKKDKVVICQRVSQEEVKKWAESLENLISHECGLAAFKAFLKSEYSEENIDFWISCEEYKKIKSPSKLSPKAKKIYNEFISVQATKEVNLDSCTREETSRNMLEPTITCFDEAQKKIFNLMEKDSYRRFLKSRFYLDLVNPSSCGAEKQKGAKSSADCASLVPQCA
# RGS4 act – RGS4 potentiators or activators, primary screen, cell-based, HEK293 M3R inducible RGS4, calcium flux. AID 463111, 2010. carbachol calcium flux Fluo4; stronger effect = lower value. B-score at 10 µM. 310,000 tested, 0.92% active;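 active = B-score of the integrated calcium signal more than 4 SD below the library mean, with starting fluorescence not abnormally high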;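 also: negative B-score means reduced calcium response which marks RGS4 activation or potentiation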
#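 Also added: carbachol at ECmax as muscarinic agonist stimulus; Assay system: HEK293 cells with stable M3R and inducible RGS4; Timing: overnight RGS4 induction, 30 min dye load 37 °C, 20 min compound RT; Measured by: Fluo4-AM (2 µM) calcium-flux fluorescence, kinetic read.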
# MrgX1 ag – agonists of human MrgX1 receptor, primary screen, HEK293 cells, Fluo-4 calcium flux | Fluo-4 calcium fluorescence, agonist mode; stronger effect = higher value | B-score at 10 µM | AID 588627, 2011 | 310,000 tested, 0.44% active;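 active = calcium response B-score plate-corrected fluorescence ratio at least 3 library SD, with starting fluorescence B-score inside 5 SD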
# Target sequence (Q96LB2 whole entry, looked up): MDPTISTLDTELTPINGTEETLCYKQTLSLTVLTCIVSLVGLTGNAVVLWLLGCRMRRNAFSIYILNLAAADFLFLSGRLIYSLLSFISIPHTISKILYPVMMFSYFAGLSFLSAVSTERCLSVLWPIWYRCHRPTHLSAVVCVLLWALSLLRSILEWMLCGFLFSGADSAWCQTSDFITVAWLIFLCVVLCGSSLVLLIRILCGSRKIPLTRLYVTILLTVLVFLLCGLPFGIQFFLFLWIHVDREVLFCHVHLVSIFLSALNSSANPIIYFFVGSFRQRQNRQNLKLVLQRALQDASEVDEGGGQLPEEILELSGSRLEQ
#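 Assay system: stable human MrgX1 HEK293 cell line. Quantity: 15,000 cells per well. Schedule: cells plated overnight, dye loaded 0.5 h 37 °C, 0.5 h room temperature. Detection: Fluo-4 NW calcium-flux fluorescence, kinetic read. Read-out basis: peak-minus-minimum fluorescence over baseline, converted to B scores. Control set: positive and negative control wells on each plate.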
# MrgX1 antag – antagonists of human MrgX1 receptor, primary screen, HEK293 cells, Fluo-4 calcium flux; AID 588676, 2011; 310,000 tested, 1.3% active; BAM8-22 antagonism; stronger effect = lower value; B-score at 10 µM;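 active = calcium-response B-score plate-corrected more than 3 library SD below zero, starting fluorescence within 5 deviations, no agonist response on first addition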;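 also: peak minus trough fluorescence over baseline after final BAM8-22 challenge near maximal dose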
# MrgX1 allo act – positive allosteric modulators of MrgX1, primary screen, HEK293 cells, Fluo-4 calcium flux; Mas-related G-protein coupled receptor member X1 (Homo sapiens), Q96LB2; FDSS; stronger effect = higher value; B-score at 10 µM; 310,000 tested, 0.63% active;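 active = plate-corrected calcium response at least 3 library SD above typical, normal starting fluorescence, not activating the receptor alone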;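 also: compound read alongside a low EC10 to EC30 dose of BAM8-22 agonist; peak minus trough fluorescence over baseline measured at the second addition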
# MrgX1 ant reconf – MrgX1 receptor antagonists, duplicate retest, confirmation, HEK293 cells, Fluo-4 calcium flux. shares compounds with MrgX1 antag. BAM8-22 calcium flux; stronger effect = lower value. remaining BAM8-22 calcium response % of control (stronger effect = lower value), % at 10 µM. 2,300 tested, 19% active;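 active = remaining agonist calcium response no higher than 100% minus 3 SD of agonist-only control wells, with starting fluorescence near control levels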;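 also: agonist BAM8-22 given at a near maximal EC90 to ECmax level; peak minus minimum fluorescence divided by baseline after agonist addition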
# HEK293 Ca flux – nonspecific calcium signal in parental HEK293, confirmation, counter-screen for MrgX1 antagonist project, parental HEK293 cells, Fluo-4 calcium flux. fluorescence ratio F(max-min)/F0 at 10 µM. AID 624111, 2012. Fluo-4 calcium fluorescence, FDSS. 4,000 tested, 2% active. shares compounds with MrgX1 antag;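 active = duplicate-averaged calcium fluorescence ratio at least three times the standard deviation of buffer wells, a nonspecific response in parental cells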
# HEK293 Ca counter – calcium response in parental HEK293 cells, primary screen, counter-screen for MrgX1 allosteric activator project, cell-based, Fluo-4 calcium flux, duplicate; shares compounds with MrgX1 antag; Fluo-4 fluorescence ratio; stronger effect = higher value; fluorescence ratio F(max-min)/F0 at 10 µM; 4,000 tested, 0.4% active; AID 624114, 2012;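 active = calcium fluorescence ratio, averaged over duplicates, at least 3 SD of the buffer-well ratio, meaning a nonspecific response in receptor-free cells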;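 also: untransfected parental HEK293 lacking MrgX1 used as counterscreen for MrgX1 allosteric activators; fluorescence change taken during the second addition on a kinetic imager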
# HEK293 Ca cntr2 – calcium response in parental HEK293 cells, primary screen, counter-screen for MrgX1 agonist project, cell-based, Fluo-4 calcium flux, duplicate, agonist mode. shares compounds with MrgX1 antag. Fluo-4 calcium fluorescence (FDSS); stronger effect = higher value. fluorescence ratio F(max-min)/F0 at 10 µM. 4,000 tested, 8.7% active. AID 624115, 2012;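 active = calcium fluorescence ratio at least three times the spread of buffer wells, meaning a non-specific response in parental cells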
# * marks the source's active call; other numbers are inactive results; i = inactive; · = no result given. An excerpt weighted towards active compounds, which were near 3.5% of everything screened.
SMILES,RGS4 block,RGS4 act,MrgX1 ag,MrgX1 antag,MrgX1 allo act,MrgX1 ant reconf,HEK293 Ca flux,HEK293 Ca counter,HEK293 Ca cntr2
Cc1ccsc1-c1nc(CSCC(=O)NCc2ccc3c(c2)OCO3)c(C)o1,i,i,i,-4.8*,i,i,i,i,51*
COc1ccccc1N1CCN(C(=O)COc2cc(C)cc(C)c2)CC1,i,i,i,i,i,·,·,·,·
Nc1c(C(=O)N2CCOCC2)sc2nc(N3CCOCC3)c3c(c12)CCCC3,i,i,i,i,i,·,·,·,·
C[n+]1cccc(C2C(C#N)=C(N)Oc3c2ccc2ccccc32)c1 (centres undefined),i,i,i,i,i,·,·,·,·
Cc1ccc(-c2nc3ccccn3c2Nc2ccccc2)o1,i,i,i,i,i,·,·,·,·
COc1cc(/C=N/NC(=O)c2ccncc2)ccc1OC(=O)c1cc(OC)c(OC)c(OC)c1,i,i,i,i,i,·,·,·,·
O=C(CCl)Nc1cc(-c2ccccc2)nn1-c1ccccc1,i,i,i,-5.3*,i,i,i,i,57*
S=C(NCCc1c[nH]c2ccccc12)NC1CCCC1,i,i,i,-4.9*,i,i,i,i,i
O=C(NC1CC1)c1cc2c(s1)-c1ccccc1OC2,i,i,i,-5.2*,i,i,i,i,i
COc1ccc(N/C(C)=C/C(=O)c2ccccc2)cc1,i,i,i,i,i,·,·,·,·
Cc1cc2nc3n(c2cc1C)CC1CC(C(=O)NCc2cccc(C(F)(F)F)c2)N(C)C31 (centres undefined),i,i,i,-5.5*,i,i,i,i,i
CCn1nc(CC(=O)O)c2ccccc2c1=O,i,i,i,i,i,·,·,·,·
FC(F)Oc1ccc(NC(=S)NCc2cccnc2)cc1,i,i,i,-6.2*,i,83%*,i,i,i
CN1CCN(c2nc(Nc3ccc(F)cc3)nc(Nc3ccc(F)cc3)n2)CC1,i,i,i,i,i,·,·,·,·
CCc1ccc(NC(=O)c2cnc(N3CCN(c4ccccn4)CC3)c3ccccc23)cc1,i,-7.2*,i,-7.1*,i,60%*,i,i,i
CCN(CC(=O)NCc1ccc(Cl)cc1)CC(=O)NC1(C#N)CCCC1,i,i,i,i,i,·,·,·,·
Cc1c(C(=O)N2CCc3ccccc3C2)oc2ccc(S(=O)(=O)N3CC(C)CC(C)C3)cc12 (centres undefined),i,i,i,i,i,·,·,·,·
COc1ccc(N/C=C/c2nc(SC)nnc2C)cc1,i,i,i,i,i,·,·,·,·
Cc1nn(-c2ccccc2)c2nc(-c3ccncc3)cc(C(=O)NCc3ccco3)c12,i,i,i,-5.9*,i,i,i,i,i
CC(C)OC(=O)c1ccc(COC(=O)c2cnccn2)cc1,i,i,i,-5.4*,i,i,i,i,i
O=C1CCSc2ccc(Cl)cc2N1Cc1ccccc1,i,i,i,-4.6*,i,75%*,i,i,i
CC(C)(CNC(=O)c1ccc(NS(=O)(=O)c2ccc(F)cc2)cc1)N1CCOCC1,i,i,i,i,i,·,·,·,·
Cc1cccc2cc3c(N)c(C(=O)N4CCOCC4)sc3nc12,i,i,i,-5.1*,i,i,i,i,48*
COc1ccc(S(=O)(=O)NC(N)=NCCc2ccc(OC)c(OC)c2)cc1,i,i,i,-7.4*,i,i,i,i,i
Cc1ccc(C(=O)NC(=S)Nc2ccccc2N2CCCC2)cc1[N+](=O)[O-],i,i,i,-23*,i,i,i,i,i
SMILES,RGS4 block,RGS4 act,MrgX1 ag,MrgX1 antag,MrgX1 allo act,MrgX1 ant reconf,HEK293 Ca flux,HEK293 Ca counter,HEK293 Ca cntr2
COC(=O)C/C(N)=C(\C#N)C(=O)OC,i,i,i,i,i,·,·,·,·
Cc1cc(C)cc(NC(=O)CCc2c(C)nn(-c3ccc(N4CCOCC4)nn3)c2C)c1,i,i,i,i,i,·,·,·,·
Cc1ccc(NC(=O)CC2=NC(=O)C(CC(=O)Nc3ccccc3F)S2)cc1 (centres undefined),i,i,i,-4.9*,i,i,i,i,i
O=C(CNC(=O)c1ccccc1)NCC(O)c1ccc([N+](=O)[O-])cc1 (centres undefined),i,i,i,i,i,·,·,·,·
COc1cccc(CNc2ccc([N+](=O)[O-])c(NCC(=O)O)n2)c1,i,i,i,i,i,·,·,·,·
CCN(CC(=O)Nc1ccc2c(c1)OCCO2)c1nc(-c2cccnc2)nc2ccccc12,i,i,i,-11*,i,i,i,i,i
CC(C)/C=C(/C(=O)c1ccc(Cl)cc1Cl)n1cncn1,i,i,i,i,i,·,·,·,·
Cc1ccc(NS(=O)(=O)c2ccc(C(=O)N3CCN(c4ncccn4)CC3)cc2)cc1,i,i,i,-5.4*,i,i,i,i,i
CN(CCCNC(=O)c1cc2c(=O)[nH]c3ccccc3c2n1C)Cc1ccccc1,i,i,i,-5.7*,i,i,i,i,i
CC(=O)Nc1ccc(-c2cc(NC(C)=O)n(-c3ccccc3)n2)cc1,i,i,i,i,i,·,·,·,·
Cc1ccc(N(CCC#N)C(=O)COC(=O)c2ccccc2SCC(=O)N2CCCC2)cc1,i,i,i,i,i,·,·,·,·
Cc1ccccc1Cn1cc(NC(=O)CCCn2nc([N+](=O)[O-])cc2C)cn1,i,i,i,i,i,·,·,·,·

# Bioassay records: PubChem, Johns Hopkins Ion Channel Center
